The target in data set [1] is T1, Proteinase-activated receptor 2 (Homo sapiens, UniProt P55085).
T1 sequence (P55085 whole entry): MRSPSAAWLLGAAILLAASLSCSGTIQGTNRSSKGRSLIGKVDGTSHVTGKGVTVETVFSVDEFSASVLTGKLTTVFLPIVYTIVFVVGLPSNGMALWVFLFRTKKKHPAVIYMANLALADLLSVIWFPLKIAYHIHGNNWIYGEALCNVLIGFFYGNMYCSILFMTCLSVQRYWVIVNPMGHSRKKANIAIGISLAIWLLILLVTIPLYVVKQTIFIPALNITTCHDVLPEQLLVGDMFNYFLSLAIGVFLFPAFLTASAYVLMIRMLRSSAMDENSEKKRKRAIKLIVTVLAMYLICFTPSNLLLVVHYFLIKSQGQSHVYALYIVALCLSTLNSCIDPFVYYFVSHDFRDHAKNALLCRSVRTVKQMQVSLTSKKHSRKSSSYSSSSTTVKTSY
The data set is described as follows: Agonist activity at human PAR2 expressed in HEK293T cells assessed as induction of Galphaq-stimulated IP1 formation incubated for 2 hrs by FRET assay. The class given is functional, cell-based, HEK-293T. In outline: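 Gq activation via PAR2 in HEK293 cells, read as IP1 accumulation by FRET (IP-One). For curves without a plateau, the value given is efficacy at 30 μM. Data are mean ± SEM of at least three independent experiments, each performed in duplicate.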

For data set [2], the target named is T1, Proteinase-activated receptor 2. The data set is described as follows: Agonist activity at PK1-tagged PAR2 (unknown origin) expressed in HEK293 cells assessed as induction of beta-arrestin recruitment incubated for 90 mins by Pathhunter chemiluminescent assay. The class given is cell-based. In outline: (§1)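 PathHunter enzyme-complementation read-out of β-arrestin-2 recruitment to PAR2 in HEK293 cells. Efficacy is expressed relative to reference 2f-LIGRLO-NH2. Data are mean ± SEM of at least three independent experiments run in duplicate.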
A general note: Activated receptors often draw arrestin, which recruitment assays turn into a signal.

Data set [3] has the same target. The data set is described as follows: Agonist activity at PK1-tagged PAR2 (unknown origin) expressed in HEK293 cells assessed as induction of beta-arrestin recruitment incubated for 90 mins by Pathhunter chemiluminescent assay relative to 2f-LIGRLO-NH2. It is filed as cell-based. Conditions: 1.5 h; call rule not given here. In outline:
as §1

A short description of data set [4]: Metabolic stability in Sprague-Dawley rat liver microsomes assessed as CYP450-mediated drug degradation at 20 uM measured up to 60 mins in presence of NADPH by LC-MS analysis. Conditions: 1 h. (In general: Liver microsomes are a subcellular fraction often used to study metabolism.)
Data set [5] in a line: Stability in rat plasma measured up to 4 hrs by LC-MS analysis. The class given is ADME, cell-free. The method in brief: (§2)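 Ligand was incubated in rat plasma and sampled at set time points up to 4 h. Samples were analysed by LC–MS. Standard-corrected peak areas are expressed as % of t = 0 min, mean ± SEM (n ≥ 3).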
A short description of data set [6]: Stability in rat plasma assessed as drug degradation after 1 hr by LC-MS analysis. It is filed as ADME, cell-free. The method in brief:
as §2

In data set [7] the target is T1, Proteinase-activated receptor 2. The data set is described as follows: Agonist activity at PK1-tagged PAR2 (unknown origin) expressed in HEK293 cells assessed as induction of beta-arrestin recruitment at 30 uM incubated for 90 mins by Pathhunter chemiluminescent assay relative to 2f-LIGRLO-NH2. Conditions: 1.5 h. The class given is cell-based. In outline: as §1

SMILES strings stand for the structures. Non-standard residues stand in square brackets, D forms with d. Residues, ends and D or L forms follow the SMILES beside them. *: point of attachment. Orn = NCCC[C@H](N)C(=O)O; 2Furoyl = O=C(c1ccco1)*

One may read the EC50 as the concentration at which the effect is half-maximal. As usually defined, the Emax is the maximal effect, on the per cent scale that the assay sets.

As for `NC(=O)Cc1ccccc1CNC(=O)[C@H](CC1CCCCC1)NC(=O)c1ccno1`, the values for the half-maximal effective concentration (EC50) in data set [1] (read-out: EC50) and in data set [2] (read-out: EC50) were 590 nM and 6000 nM, respectively. Moreover, in data set [3], the maximum response (Emax) is 65%. For the same molecule, the Stability result in data set [4] and in data set [5] was “Stable” each time.

Turning to `CC[C@H](C)[C@H](NC(=O)[C@H](CC(C)C)NC(=O)c1ccco1)C(=O)NCC(=O)N[C@@H](CCCN=C(N)N)C(=O)N[C@@H](CC(C)C)C(=O)N[C@@H](CCCN)C(N)=O` (2Furoyl-LIGRL[Orn]-NH2), the results for the concentration for a half-maximal effect (EC50) in data set [1] (read-out: EC50) and in data set [2] (read-out: EC50) were 150 nM and 430 nM, respectively. The Stability result in data set [4] is on record as “Stable”; in data set [6], “Unstable”.

On to `NC(=O)Cc1ccccc1CNC(=O)Cc1ccccc1CNC(=O)c1ccno1`, for which the half-maximal effective concentration (EC50) result in data set [1] (hek-293t) and in data set [2] (hek293) was “Not Active” in each case.

As for `CC[C@H](C)[C@H](NC(=O)[C@H](CC(C)C)NC(=O)c1ccco1)C(=O)NCC(=O)N[C@@H](CCCNC(=N)N)C(=O)N[C@@H](CC(C)C)C(=O)N[C@@H](CCCN)C(N)=O` (2Furoyl-LIGRL[Orn]-NH2), the Emax in data set [3] came out at 100%.

Take `Cc1cc(C(=O)N[C@@H](CC2CCCCC2)C(=O)NCc2ccccc2CC(N)=O)on1`: the EC50 is 640 nM in data set [1] (read-out: EC50) and 8900 nM in data set [2] (read-out: EC50). Moreover, the maximum response (Emax) in data set [3] was 95%. Also, the Stability result in data set [4] and in data set [5] was “Stable” throughout.

Consider `NC(=O)Cc1ccccc1CNC(=O)[C@H](Cc1ccccc1)NC(=O)c1ccno1`, for which the EC50 in data set [1] (read-out: EC50) was 1900 nM. For the same molecule, the maximal response (Emax) at 30 µM in data set [7] worked out at 32%.

The values are drawn from ChEMBL document CHEMBL4616713, “Discovery of Novel Nonpeptidic PAR2 Ligands” (ACS Med Chem Lett, 2020).
